Test results: ChEMBL document CHEMBL2429728, “Novel Macrocyclic Amidinoureas: Potent Non-Azole Antifungals Active against Wild-Type and Resistant Candida Species” (2013)

Experiments:
Type in all cases: functional
Candida albicans [1] = test: Antifungal activity against fluconazole-resistant Candida albicans DSY292 harboring ERG11 gene mutant and increase expressing of MDR1 gene after 24 hrs by visually and spectrophotometric analysis; conditions: DSY292, 24 h
In short: (§1)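 Endpoint is MIC90, in μg/mL, read at 24 h by both visual inspection and spectrophotometry.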

Pichia kudriavzevii = test: Antifungal activity against wild type Candida krusei ATCC 14243 after 24 hrs by visually and spectrophotometric analysis; conditions: ATCC 14243, 24 h
Candida albicans [2] = test: Antifungal activity against fluconazole-resistant Candida albicans DSY751 harboring ERG11 gene mutant and increase expressing of MDR1 gene after 24 hrs by visually and spectrophotometric analysis; conditions: DSY751, 24 h; in short: as §1
Candida albicans [3] = test: Antifungal activity against fluconazole-resistant Candida albicans DSY775 harboring ERG11 gene mutant and increase expressing of CDR1 and CDR2 genes after 24 hrs by visually and spectrophotometric analysis; conditions: DSY775, 24 h; in short: as §1
Candida albicans [4] = test: Antifungal activity against fluconazole-resistant Candida albicans DSY348 harboring ERG11 gene mutant and increase expressing of CDR1 and CDR2 genes after 24 hrs by visually and spectrophotometric analysis; conditions: DSY348, 24 h; in short: as §1
Clavispora lusitaniae [5] = test: Antifungal activity against Candida lusitaniae ATCC 60247 after 24 hrs by visually and spectrophotometric analysis; conditions: ATCC 60247, 24 h
In short: (§2)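 Read-out is MIC90 in μg/mL, scored at 24 h both by eye and spectrophotometrically. The panel is Candida isolates that earlier reports describe as amphotericin B-resistant, with amphotericin B run alongside as the reference drug.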

Nakaseomyces glabratus [6] = test: Antifungal activity against fluconazole-resistant Candida glabrata DSY754 increase expressing of CgCDR1 gene after 24 hrs by visually and spectrophotometric analysis; conditions: DSY754, 24 h; in short: as §1
Nakaseomyces glabratus [7] = test: Antifungal activity against fluconazole-resistant Candida glabrata DSY2271 increase expressing of CgCDR2 genes after 24 hrs by visually and spectrophotometric analysis; conditions: DSY2271, 24 h; in short: as §1
Candida albicans [8] = test: Antifungal activity against fluconazole-resistant Candida albicans DSY289 harboring ERG11 gene mutant and increase expressing of CDR1 and CDR2 genes after 24 hrs by visually and spectrophotometric analysis; conditions: DSY289, 24 h; in short: as §1
Candida albicans [9] = test: Antifungal activity against fluconazole-resistant Candida albicans DSY735 expressing high level of CDR1 and CDR2 genes after 24 hrs by visually and spectrophotometric analysis; conditions: DSY735, 24 h; in short: as §1
Candida albicans [10] = test: Antifungal activity against fluconazole-resistant Candida albicans DSY296 harboring ERG11 gene mutant and increase expressing of CDR1 and CDR2 genes after 24 hrs by visually and spectrophotometric analysis; conditions: DSY296, 24 h; in short: as §1
Candida tropicalis [11] = test: Antifungal activity against wild type Candida tropicalis after 24 hrs by visually and spectrophotometric analysis
Candida albicans [12] = test: Antifungal activity against wild type Candida albicans ATCC 60193 after 24 hrs by visually and spectrophotometric analysis; conditions: ATCC 60193, 24 h
Clavispora lusitaniae [13] = test: Antifungal activity against Candida lusitaniae ATCC 24348 after 24 hrs by visually and spectrophotometric analysis; conditions: ATCC 24348, 24 h; in short: as §2
Clavispora lusitaniae [14] = test: Antifungal activity against Candida lusitaniae ATCC 200952 after 24 hrs by visually and spectrophotometric analysis; in short: as §2
Nakaseomyces glabratus [15] = test: Antifungal activity against fluconazole-resistant Candida glabrata DSY530 increase expressing of CgCDR1 gene after 24 hrs by visually and spectrophotometric analysis; conditions: DSY530, 24 h; in short: as §1
Candida albicans [16] = test: Antifungal activity against fluconazole-resistant Candida albicans DSY284 harboring ERG11 gene mutant and increase expressing of CDR1 and CDR2 genes after 24 hrs by visually and spectrophotometric analysis; conditions: DSY284, 24 h; in short: as §1
Clavispora lusitaniae [17] = test: Antifungal activity against Candida lusitaniae ATCC 200953 after 24 hrs by visually and spectrophotometric analysis; in short: as §2
Nakaseomyces glabratus [18] = test: Antifungal activity against fluconazole-resistant Candida glabrata DSY2254 increase expressing of CgCDR1 and CgCDR2 genes after 24 hrs by visually and spectrophotometric analysis; conditions: DSY2254, 24 h; in short: as §1
Candida parapsilosis = test: Antifungal activity against wild type Candida parapsilosis ATCC 34136 after 24 hrs by visually and spectrophotometric analysis; conditions: Lodderomyces parapsilosis, ATCC 34136, 24 h
Clavispora lusitaniae [19] = test: Antifungal activity against Candida lusitaniae ATCC 200950 after 24 hrs by visually and spectrophotometric analysis; conditions: ATCC 200950, 24 h; in short: as §2
Clavispora lusitaniae [20] = test: Antifungal activity against Candida lusitaniae ATCC 200951 after 24 hrs by visually and spectrophotometric analysis; in short: as §2
Nakaseomyces glabratus [21] = test: Antifungal activity against wild type Candida glabrata after 24 hrs by visually and spectrophotometric analysis
Candida albicans [22] = test: Antifungal activity against Candida albicans ATCC 200955 after 24 hrs by visually and spectrophotometric analysis; conditions: ATCC 200955, 24 h; in short: as §1
Candida tropicalis [23] = test: Antifungal activity against Candida tropicalis ATCC 200956 after 24 hrs by visually and spectrophotometric analysis; conditions: ATCC 200956, 24 h; in short: as §2
[24] = system: Meyerozyma guilliermondii; test: Antifungal activity against wild type Candida guilliermondii after 24 hrs by visually and spectrophotometric analysis
Kluyveromyces marxianus = test: Antifungal activity against wild type Candida kefyr after 24 hrs by visually and spectrophotometric analysis
Nakaseomyces glabratus [25] = test: Antifungal activity against fluconazole-resistant Candida glabrata DSY756 increase expressing of CgCDR1, CgCDR2, and CgSNQ2 genes after 24 hrs by visually and spectrophotometric analysis; conditions: DSY756, 24 h; in short: as §1

Row | SMILES | MIC90 (Candida albicans [1]) | MIC90 (Pichia kudriavzevii) | MIC90 (Candida albicans [2]) | MIC90 (Candida albicans [3]) | MIC90 (Candida albicans [4]) | MIC90 (Clavispora lusitaniae [5]) | MIC90 (Nakaseomyces glabratus [6]) | MIC90 (Nakaseomyces glabratus [7]) | MIC90 (Candida albicans [8]) | MIC90 (Candida albicans [9]) | MIC90 (Candida albicans [10]) | MIC90 (Candida tropicalis [11]) | MIC90 (Candida albicans [12]) | MIC90 (Clavispora lusitaniae [13]) | MIC90 (Clavispora lusitaniae [14]) | MIC90 (Nakaseomyces glabratus [15]) | MIC90 (Candida albicans [16]) | MIC90 (Clavispora lusitaniae [17]) | MIC90 (Nakaseomyces glabratus [18]) | MIC90 (Candida parapsilosis) | also measured
1 | C/C=C/CNC(=N)NCCCCCCCCN1CCCCOc2ccccc2CNC(=N)NC1=O.O=C(O)C(F)(F)F | 16 µg/mL | 32 µg/mL | 16 µg/mL | 16 µg/mL | 8 µg/mL | 16 µg/mL | 64 µg/mL | 64 µg/mL | 8 µg/mL | 8 µg/mL | 16 µg/mL | 8 µg/mL | 16 µg/mL | 8 µg/mL | 8 µg/mL | 64 µg/mL | 16 µg/mL | 16 µg/mL | 64 µg/mL | 8 µg/mL | MIC90 (Clavispora lusitaniae [19]): 8 µg/mL; MIC90 (Clavispora lusitaniae [20]): 8 µg/mL; MIC90 (Nakaseomyces glabratus [21]): 64 µg/mL; MIC90 (Candida albicans [22]): 8 µg/mL; MIC90 (Candida tropicalis [23]): 16 µg/mL; MIC90 [24]: 16 µg/mL; MIC90 (Kluyveromyces marxianus): 4 µg/mL; MIC90 (Nakaseomyces glabratus [25]): 64 µg/mL
2 | C/C=C/CNC(=N)NCCCCCCCCN1CCCCCOc2ccccc2CNC(=N)NC1=O.O=C(O)C(F)(F)F | 4 µg/mL | 8 µg/mL | 4 µg/mL | 4 µg/mL | 2 µg/mL | 4 µg/mL | 16 µg/mL | 8 µg/mL | 2 µg/mL | 2 µg/mL | 4 µg/mL | 2 µg/mL | 4 µg/mL | 2 µg/mL | 2 µg/mL | 8 µg/mL | 2 µg/mL | 4 µg/mL | 16 µg/mL | 2 µg/mL | MIC90 (Clavispora lusitaniae [19]): 2 µg/mL; MIC90 (Clavispora lusitaniae [20]): 2 µg/mL; MIC90 (Nakaseomyces glabratus [21]): 8 µg/mL; MIC90 (Candida albicans [22]): 1 µg/mL; MIC90 (Candida tropicalis [23]): 4 µg/mL; MIC90 [24]: 2 µg/mL; MIC90 (Kluyveromyces marxianus): 4 µg/mL; MIC90 (Nakaseomyces glabratus [25]): 8 µg/mL
3 | C/C=C/CNC(=N)NCCCCCCCCN1CCCCCCOc2ccccc2CNC(=N)NC1=O.O=C(O)C(F)(F)F | 10 µg/mL | 4 µg/mL | 10 µg/mL | 10 µg/mL | 5 µg/mL | 5 µg/mL | 40 µg/mL | 36 µg/mL | 5 µg/mL | 5 µg/mL | 10 µg/mL | 1 µg/mL | 4 µg/mL | 5 µg/mL | 5 µg/mL | 36 µg/mL | 9 µg/mL | 5 µg/mL | 40 µg/mL | 2 µg/mL | MIC90 (Clavispora lusitaniae [19]): 5 µg/mL; MIC90 (Clavispora lusitaniae [20]): 5 µg/mL; MIC90 (Nakaseomyces glabratus [21]): 16 µg/mL; MIC90 (Candida albicans [22]): 5 µg/mL; MIC90 (Candida tropicalis [23]): 10 µg/mL; MIC90 [24]: 2 µg/mL; MIC90 (Kluyveromyces marxianus): 2 µg/mL; MIC90 (Nakaseomyces glabratus [25]): 36 µg/mL
